Source: ChEMBL document CHEMBL2177018, “Identification, synthesis, and biological evaluation of metabolites of the experimental cancer treatment drugs indotecan (LMP400) and indimitecan (LMP776) and investigation of isomerically hydroxylated indenoisoquinoline analogues as topoisomerase I poisons” (J Med Chem, 2012)
Calls of active or inactive are those of the source. The calls are words filed in the database; no cut-off is given here.

Experiments:
SN12C = experiment: Antiproliferative activity against human SN12C cells; type: functional
In short: (§1)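 NCI-60 human tumour cell line panel. Initial one-dose pre-screen at 10−5 molar, then five concentrations from 10−8 to 10−4 molar. GI50 taken as the concentration giving 50% growth inhibition.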

HCT-116 = experiment: Antiproliferative activity against human HCT116 cells; type: functional; in short: as §1
HOP-62 = experiment: Antiproliferative activity against human HOP62 cells; type: functional; in short: as §1
[1] = target: T1, DNA topoisomerase 1 (Homo sapiens) (UniProt P11387); experiment: Inhibition of human recombinant Top1-mediated DNA cleavage after 20 mins by […] analysis relative to camptothecin; design: concentration or dose not given beside the values
T1 sequence (whole entry): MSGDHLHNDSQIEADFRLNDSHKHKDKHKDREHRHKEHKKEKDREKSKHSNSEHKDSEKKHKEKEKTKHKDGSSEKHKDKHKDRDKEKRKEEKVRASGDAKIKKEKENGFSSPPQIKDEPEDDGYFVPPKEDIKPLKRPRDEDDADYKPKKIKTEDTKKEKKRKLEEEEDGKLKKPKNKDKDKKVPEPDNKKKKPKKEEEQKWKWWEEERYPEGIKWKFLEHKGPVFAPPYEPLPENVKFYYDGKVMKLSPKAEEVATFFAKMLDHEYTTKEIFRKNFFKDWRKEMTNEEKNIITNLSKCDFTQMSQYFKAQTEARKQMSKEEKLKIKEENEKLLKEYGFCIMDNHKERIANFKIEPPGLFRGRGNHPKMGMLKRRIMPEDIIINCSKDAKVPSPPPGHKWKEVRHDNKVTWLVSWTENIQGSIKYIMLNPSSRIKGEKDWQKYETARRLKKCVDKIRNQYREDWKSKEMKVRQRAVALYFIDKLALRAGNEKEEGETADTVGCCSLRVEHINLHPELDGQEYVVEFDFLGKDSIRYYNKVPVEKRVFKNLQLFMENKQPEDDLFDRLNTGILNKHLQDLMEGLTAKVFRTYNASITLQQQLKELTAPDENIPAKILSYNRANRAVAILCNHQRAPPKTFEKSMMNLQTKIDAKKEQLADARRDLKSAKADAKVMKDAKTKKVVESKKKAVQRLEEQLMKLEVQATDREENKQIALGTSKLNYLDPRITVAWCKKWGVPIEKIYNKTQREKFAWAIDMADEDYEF
In short: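 Baculovirus-purified human recombinant Top1 with ~2 nM 117-bp oligonucleotide, 3′-end 32P-labelled. Compounds at 0.1–100 μM, room temperature 20 min, stopped with 0.5% SDS. 20% denaturing PAGE, phosphorimaging. Cleavage graded against 1 μM camptothecin.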

UACC-62 = experiment: Antiproliferative activity against human UACC62 cells; type: functional; in short: as §1
MCF7 = experiment: Antiproliferative activity against human MCF7 cells; type: functional; in short: as §1
DU-145 = experiment: Antiproliferative activity against human DU145 cells; type: functional; in short: as §1
OVCAR-3 = experiment: Antiproliferative activity against human OVCAR3 cells; type: functional; in short: as §1
SF-539 = experiment: Antiproliferative activity against human SF539 cells; type: functional; in short: as §1
Liver microsomes [2] = experiment: Drug metabolism in human liver microsomes assessed as formation of 6-(3-(1H-Imidazol-1-yl)propyl)-8,9-dihydroxy-2,3-dimethoxy-5H-indeno[1,2-c]isoquinoline-5,11(6H)-dione at 10 uM after 60 mins in presence of NADPH; type: ADME, Microsome
In short: (§2)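 Substrate at 10 μM with pooled human liver microsomes (15 donors, mixed gender; 1 mg/mL protein) in 50 mM phosphate, pH 7.4, 37 °C. After 5 min preincubation, 1 mM NADPH started a 60 min reaction. Stopped on ice with acidified acetonitrile; supernatant dried, redissolved, LC-MS and LC-MS/MS. Controls lacked microsomes or NADPH.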

Liver microsomes [3] = experiment: Drug metabolism in human liver microsomes assessed as formation of 5,6-Dihydro-3-hydroxy-6-3-(1H-imidazol-1-yl)propyl)-2-methoxy- 8,9-methylenedioxy-5,11-dioxo-11H-indeno[1,2-c]- isoquinoline at 10 uM after 60 mins in presence of NADPH; type: ADME, Microsome; in short: as §2
Liver microsomes [4] = experiment: Drug metabolism in human liver microsomes assessed as formation of 5,6-Dihydro-3-hydroxy-2-methoxy-8,9-methylenedioxy-6-3- [(morpholino)propyl)]-5,11-dioxo-11H-indeno[1,2-c]- isoquinoline at 10 uM after 60 mins in presence of NADPH; type: ADME, Microsome; conditions: 1 h; in short: as §2
Liver microsomes [5] = experiment: Drug metabolism in human liver microsomes assessed as formation of 8,9-Dihydroxy-2,3-dimethoxy-6-(3-morpholinopropyl)-5Hindeno[ 1,2-c]isoquinoline-5,11(6H)-dione at 10 uM after 60 mins in presence of NADPH; type: ADME, Microsome; conditions: 1 h; in short: as §2

Structure (SMILES) | GI50 (SN12C) [nM] | GI50 (HCT-116) [nM] | GI50 (HOP-62) [nM] | inhibition [1] | GI50 (UACC-62) [nM] | GI50 (MCF7) [nM] | GI50 (DU-145) [nM] | GI50 (OVCAR-3) [nM] | GI50 (SF-539) [nM] | Drug metabolism (Liver microsomes [2]) | Drug metabolism (Liver microsomes [3]) | Drug metabolism (Liver microsomes [4]) | Drug metabolism (Liver microsomes [5])
COc1cc2c3c(n(CCCN4CCOCC4)c(=O)c2cc1OC)-c1cc(O)c(O)cc1C3=O | 65 | 407 | 371 | Active | 78 | 50 | 490 | 501 | 148 | – | – | – | –
COc1cc2c(=O)n(CCCn3ccnc3)c3c(c2cc1O)C(=O)c1cc2c(cc1-3)OCO2 | < 10 | 20 | < 10 | Active | 30 | – | < 10 | 70 | < 10 | – | – | – | –
COc1cc2c3c(n(CCCn4ccnc4)c(=O)c2cc1OC)-c1cc2c(cc1C3O)OCO2 (centres undefined) | 501 | 1350 | 549 | 50% | 372 | 427 | 407 | 1950 | 479 | – | – | – | –
COc1cc2c(cc1O)-c1c(c3cc(OC)c(OC)cc3c(=O)n1CCCn1ccnc1)C2=O | – | > 100000 | > 100000 | 50% | 331 | 50 | > 100000 | > 100000 | – | – | – | – | –
COc1cc2c3c(n(CCCn4ccnc4)c(=O)c2cc1O)-c1cc2c(cc1C3=O)OCO2 | < 10 | < 10 | < 10 | Active | < 10 | < 10 | < 10 | 30 | < 10 | – | – | – | –
COc1cc2c(cc1O)C(=O)c1c-2n(CCCn2ccnc2)c(=O)c2cc(OC)c(OC)cc12 | < 10 | < 10 | < 10 | Active | < 10 | < 10 | < 10 | 20 | < 10 | – | – | – | –
COc1cc2c3c(n(CCCN4CCOCC4)c(=O)c2cc1O)-c1cc2c(cc1C3=O)OCO2 | < 10 | 20 | 10 | 75% | < 10 | < 10 | < 10 | 30 | < 10 | – | – | – | –
COc1cc2c3c(n(CCCn4ccnc4)c(=O)c2cc1OC)-c1cc2c(cc1C3=O)OCO2 [INDIMITECAN] | – | – | – | – | – | – | – | – | – | Active | Active | – | –
COc1cc2c3c(n(CCCn4ccnc4)c(=O)c2cc1OC)-c1cc(O)c(O)cc1C3=O | 30 | 229 | 40 | 50% | < 10 | 20 | 100 | 407 | 10 | – | – | – | –
COc1cc2c3c(n(CCCN4CCOCC4)c(=O)c2cc1OC)-c1cc2c(cc1C3=O)OCO2 [INDOTECAN] | – | – | – | – | – | – | – | – | – | – | – | Active | Active
COc1cc2c(=O)n(CCCN3CCOCC3)c3c(c2cc1O)C(=O)c1cc2c(cc1-3)OCO2 | 195 | 279 | 257 | 50% | 282 | 144 | 257 | 871 | 335 | – | – | – | –
COc1cc2c(cc1O)C(=O)c1c-2n(CCCN2CCOCC2)c(=O)c2cc(OC)c(OC)cc12 | 20 | 30 | 20 | Active | 20 | 20 | 20 | 30 | 20 | – | – | – | –
COc1cc2c3c(n(CCCN4CCOCC4)c(=O)c2cc1OC)-c1cc2c(cc1C3O)OCO2 (centres undefined) | 3390 | 2400 | 2090 | 50% | 776 | 646 | 2630 | 4790 | 2400 | – | – | – | –
COc1cc2c(cc1O)-c1c(c3cc(OC)c(OC)cc3c(=O)n1CCCN1CCOCC1)C2=O | 191 | 2340 | 180 | 75% | 70 | 30 | 204 | 8320 | 282 | – | – | – | –
